Experimental data taken from the EternaBench riboswitch data.

System: MS2 coat protein
Test: apparent Kd, MS2 coat protein; higher = weaker binding; RNA-MaP array; FMN 200 µM where present
How it was run: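 Green signal from SNAP-549-labelled MS2 coat protein was normalised to red-channel RNA signal and to the median Fmax of control clusters. The protein was titrated from 0.7 or 1.5 nM, doubling to 3 µM, without and then with constant ligand, over designs transcribed by stalled E. coli RNA polymerase on Illumina sequencing-chip clusters, in 100 mM Tris-HCl pH 7.5, 80 mM KCl, 4 mM MgCl2, BSA, DTT, yeast tRNA and Tween-20. The apparent Kd is the median of filtered per-cluster binding-curve fits.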

[1] = designed as: OFF switch for flavin mononucleotide, no ligand
[2] = ligand present: flavin mononucleotide, designed as: OFF switch for flavin mononucleotide
[3] = designed as: ON switch for flavin mononucleotide, no ligand
[4] = ligand present: flavin mononucleotide, designed as: ON switch for flavin mononucleotide

Sequence	apparent Kd [1]	apparent Kd [2]	apparent Kd [3]	apparent Kd [4]
UAUAUAUAGUAAGGAUAUGUAAUUUUUUUAUAAACAGAAGGUACUGACAUGAGGAUCACCCAUGUUUUAGUGUGGGCAUGUAGA	107 nM	169 nM	–	–
AAAGUUGGUAGGCCCUCGGAACAUGAGGAUCACCCAUGUAAGGAGGAUAUGCCCGGUACCCGCUGGCAGAAGGCCUUAUAAGAA	28.2 nM	239 nM	–	–
UAAAUUAUACAAGGAUAUCUAUCGUAGUUUAGACUUACAUGAGGAUCACCCAUGUUAAUAUGUUUAGAGAAGGUGUAUUUUCAG	–	–	43.3 nM	22.5 nM
ACUUACUGAGGAUAUACAUAGAUUUACAUGAGGAUCACCCAUGUUCCUCUAUGUAUAAAUGUAGAAGGCAGAAGUG	22.4 nM	120 nM	–	–
UUGAAGCUCACAGGAUAUCAGUAUGCACGAUCUAGCGCAUUAAUGAACUGCUGAGAAGGGUGAGACAUGAGGAUCACCCAUGUA	–	–	593 nM	209 nM
CACAUGUGAGGAUAUGUAAUAAAGGCGACGCGGGUCGCCCGACAGAAGGCACAUGAGGAUCACCCAUGUGAUGA	37 nM	98 nM	–	–
CGCGCGUCGACAGGAUAUACAGAUUGGCUCCGGUACAUGAGGAUCACCCAUGUAGAAGGGUCACGCACGGAUAGUACAUUAUUA	8.44 nM	28 nM	–	–
CCGGCUGCUGUGAGGAUAUGCCUGUGCGCCCGCGGGCAGAAGGCACAUGAGGAUCACCCAUGUCCUGCGGUCCC	39 nM	41.2 nM	–	–
UGUCGGAGCAGAGGAUAUUACAUGAGGAUCACCCAUGUAUGAACCAAUAGCUUGAAACAGCAAUGUAAGAAGGCUGCUCCGACA	7.66 nM	84.2 nM	–	–
GUGUACAGAGGAUAUACACGAGUAGUUACGAAAGUAACUACACAUGAGGAUCACCCAUGUAGAAGGCUGUACAC	25 nM	30.3 nM	–	–
CCUGUUUGAUUCCUCUUAUACAUGAGGAUCACCCAUGUUAUCGAGGAUAUGCAUUAGAGUGUUUAGCAGAAGGCGAUGUAAUUG	6.12 nM	17.5 nM	–	–
CGCUGUCAUGCAGGAUAUGCAUUGGAUUACAAUGCAGAAGGGCGAUUACAUGAGGAUCACCCAUGUGUAGACAGUGAAGAAGAC	–	–	167 nM	11.9 nM
GGUACUCAAAGAGUACCAAUACGAACAUGAGGAUCACCCAUGUAGGAUAUGCUACUCAAAGAGUAGCAGAAGGAUAUGUGCUUA	16.9 nM	15.3 nM	–	–
CGUCGAAAUGUAGGAUAUCUGCACGAUUAGUGCAGAGAAGGACAUGAGGAUCACCCAUGUAGAUCACGACGAAUUAAUUUAAUU	60.7 nM	480 nM	–	–
AGAAACUACGAGAAGGACAUAUGGUUCUUCAGAUACAUGAGGAUCACCCAUGUAGGAUAUCGUAGUUUCAGGAUCGUGAGAUCA	6.51 nM	9.68 nM	–	–
GUGUAGACAGGAUAUGCUUUGAGCAUAUGAGAGUAUGCUCUACAUGAGGAUCACCCAUGUAGAAGGGUCUACAC	11.9 nM	12.5 nM	–	–
CGCUAAGAUGGGUCUAAUGGACCACAGGAUAUGCUUGUACAUGAGGAUCACCCAUGUAAUAUUGUGCAGAAGGGUGGAUUCGCG	–	–	66.5 nM	10.8 nM
CUGAAUCUAGGAUAUUGUACUGCUGACAUGAGGAUCACCCAUGUAUGUUAACUCGGCCGUCGAGAAGGAGAACAUA	36.1 nM	27.6 nM	–	–
CGGGAUCCGAAGGGCGAAAGCCCACAUGAGGAUCACCCAUGUAGAAGGCGGGCCGCAACGCGGCCCGAGGAUAUACAGGAUCCA	17.9 nM	37 nM	–	–
UAAUAAAGUGUGAGGAUAUGCUGGUCCUUGGAUCAGCAGAAGGCACAUGAGGAUCACCCAUGUAAUAUAUAAAU	97.2 nM	292 nM	–	–
AAAUCGGCAGGAUAUACAUGAAAAUUAAAAAAAAAAAAAAAACAUGAGGAUCACCCAUGUAGAAGGGUCAAAAA	88.9 nM	89.2 nM	–	–

Sequence	apparent Kd [1]	apparent Kd [2]	apparent Kd [3]	apparent Kd [4]
CCGCCACAUGAGGAUCACCCAUGUCAGGAUAUCUAUCAUAGCAUCGAAAGAUGCGGGUAGAGAAGGGACUAUCC	28.8 nM	32.2 nM	–	–
GACUGAUUGUAGAAGGUACUUGAAAAUAUAUAAUAUCUCAUGUGACAUGAGGAUCACCCAUGUAGUAAGGAUAUACAUAUCACA	–	–	17.7 nM	17.9 nM
CUUAUGUAAGGAUAUCAGUAGUAAAAAAAUAAAAUUACUACUGAGAAGGUACAUGAGGAUCACCCAUGUAUCUU	17.6 nM	14 nM	–	–
AGUAUGUACGCAGGAUAUACAUGAGGAUCACCCAUGUGGAACAGUGUAGUACUAGUUGAUCCUCAGUAGAAGGGCGGUCGAAUA	63.6 nM	46.4 nM	–	–
GGUACUCAAAGAGUACCAAUACGAACAUGAGGAUCACCCAUGUAGGAUAUGCUACAAAAGGAGUAGCAGAAGGACAUGUGCCUA	13 nM	60.8 nM	–	–
UGGUACUAGGGAGGAUAUGGAAAGAUACAUGAGGAUCACCCAUGUUUAAGAAUGCCGAGAGGCAACUAGAAGGCCCUAGUACCU	–	–	11.1 nM	5.29 nM
UUAACAUGAGGAUCACCCAUGUAUAGAUUGUUUAUUAGAAGUGAGGAUAUAUAUAAAAUUAGGUAGUAGAAGGCACUGGGUUUU	–	–	30.5 nM	31.9 nM
ACGGAACAUGAGGAUCACCCAUGUAUCUGAAAUAUGGACUCACAGGAUAUUCAGAGUUGCCAAUCGGAGAAGGGUGACUCCAGA	–	–	25.5 nM	17.2 nM
AUUGUUGUUGUGAGGAUAUCGUUGAUUUUUUGAAACGAGAAGGCACAUGAGGAUCACCCAUGUUAGUUGUUGGU	96.4 nM	311 nM	–	–
AACAGCUCGUCAGGAUAUAUUUUCAUUAUAUGUAUUUAUGUACAUGAGGAUCACCCAUGUUGUUUGUAGAAGGGACGAGCUGAA	13.6 nM	11.4 nM	–	–
GGAUAGGACAUAGGAUAUACGUGCUAGAGAUACUAGCAAAAUUUCCUCACAUGAGGAUCACCCAUGUAGAAGGCUGUCCUAUCG	6.73 nM	24.5 nM	–	–
UGUCGGAGCAGAGGAUAUUACAUGAGGAUCACCCAUGUGUGAACCAAUAGCUGGAAACAGCAAUGUAAGAAGGCUGCUCCGACA	58.4 nM	29.2 nM	–	–
UUGGACGUCGUAGGAUAUGUAGGAUAUUCCUACAUGAGGAUCACCCAUGUUGACAGGGAAGAAGGACAGAAGGACGAUGUCCAU	–	–	17 nM	4.01 nM
AAUUGGCUCGCGCAGGAUAUGGAUCAUUCCACAUGAGGAUCACCCAUGUUAAGGAGCCUUUGCAUCCAGAAGGGUGCUGGUCUUU	–	–	41.2 nM	14.6 nM
UUAUCUAUGUAAGGAUAUAGAUGAUAUACGCAUCCGACAUGAGGAUCACCCAUGUUAUAUUUUGUCUAGAAGGUACAUUGUCGG	–	–	204 nM	179 nM
AAUUUAAUACAUGAGGAUCACCCAUGUAAAUUAAUUAAGAUCAAGGAUAUCAGCUCGAAUAGAGCUGAGAAGGUGAUCACAUGU	–	–	351 nM	86.5 nM
UGAUAGGAUAAAGGAUAUACGUGCUAGAGAUACUAGCAAAAUUUCCUCACAUGAGGAUCACCCAUGUAGAAGGUUAACCUAUCU	14.7 nM	57.1 nM	–	–
AGGGUACAUGAGGAUCACCCAUGUGGGUCGGUCGCAGGAUAUGCCCGUGGGCGCUGGCGGGCAGAAGGGUGCCGAA	–	–	313 nM	45 nM
CCGUUACAUGAGGAUCACCCAUGUGAGGAUAUCGAUGUGACUAGCAGCGUGCGGGACUCGAGAAGGCACUUGGC	57.8 nM	41.5 nM	–	–
GGUUGUUAUGACAGCGAGUGUUAGAGAAGGUACAUGAGGAUCACCCAUGUACGUGAUCUUGCGAGUAAGGAUAUCUGUUAUUCA	5.65 nM	5.83 nM	–	–
